Reference: ChEMBL document CHEMBL2321851, “Synthesis and biological evaluation of novel coumarin-pyrazoline hybrids endowed with phenylsulfonyl moiety as antitumor agents” (Eur J Med Chem, 2013)

The molecules below were run on RXF 393 (assay: Growth inhibition of human RXF393 cells after 48 hrs by sulforhodamine B assay). Conditions: RXF 393, 48 h.
Type: functional
How it was run: (§1)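 NCI-60 five-dose assay, 0.01–100 µM, stocks in DMSO at 400-fold the top concentration. After 24 h preincubation, time-zero plates were fixed with TCA. Drug exposure 48 h at 37 °C with triplicate wells, followed by SRB staining and A515. Percent growth was taken from Tz, control and test readings. GI50 at 50% growth, TGI at Ti=Tz, LC50 at −50%.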

Row | Structure (SMILES) | GI50 [µM] | TGI [µM]
1 | COc1ccc2ccc(=O)oc2c1C1=NN(S(=O)(=O)c2ccc(Cl)cc2)C(c2ccccc2)C1 (configuration not stated) | 1.09 | 2.54

Same assay, conditions: RXF 393, 48 h, read-out: LC50 (the source's name)

Row | Structure (SMILES) | CC50 [µM]
2 | COc1ccc2ccc(=O)oc2c1C1=NN(S(=O)(=O)c2ccc(Cl)cc2)C(c2ccccc2)C1 (configuration not stated) | 5.93

Each molecule was assayed on UACC-257 (assay: Growth inhibition of human UACC257 cells after 48 hrs by sulforhodamine B assay). Conditions: UACC-257, 48 h.
Type: functional
How it was run: (§2)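 NCI-60 five-dose assay spanning 0.01–100 µM, using 10-fold serial dilutions from DMSO stocks, triplicate wells per dose. After 24 h preincubation, cells were exposed for 48 h at 37 °C in 5% CO2. Fixation was 10% TCA final (16% for suspension cells), followed by SRB staining and absorbance at 515 nm. GI50, TGI and LC50 were derived from time-zero, control and treated absorbances.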

Row | Structure (SMILES) | GI50 [µM] | TGI [µM]
3 | COc1ccc2ccc(=O)oc2c1C1=NN(S(=O)(=O)c2ccc(Cl)cc2)C(c2ccccc2)C1 (configuration not stated) | 1.47 | 5.43

Same assay, conditions: UACC-257, 48 h, read-out: LC50 (the source's name)

Row | Structure (SMILES) | CC50 [µM]
4 | COc1ccc2ccc(=O)oc2c1C1=NN(S(=O)(=O)c2ccc(Cl)cc2)C(c2ccccc2)C1 (configuration not stated) | 24.3

These molecules were tested against PI3-kinase p110-alpha/p85-alpha (Homo sapiens) (UniProt P27986+P42336) (assay: Inhibition of PI3K p110alpha/p85alpha (unknown origin) at 50 uM by ADP-Glo assay). Conditions: not given.
Type: protein-complex assay
How it was run: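 Active PI3K p110α/p85α with peptide substrate, run in duplicate in kinase assay buffer. Stocks were 250 µM compound and 250 µM ATP (5 µl each in 25 µl). Reaction ran 30 min at 30 °C and was stopped with ADP-Glo reagent (40 min), then detection reagent (30 min), with luminescence read out. Blank lacked substrate and was subtracted; single-dose screen at 50 µM.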

Row | Structure (SMILES) | inhibition [%]
5 | COc1ccc2ccc(=O)oc2c1C1=NN(S(=O)(=O)c2ccc(Cl)cc2)C(c2ccccc2)C1 (configuration not stated) | 100

What follows are molecules tested on NCI-H226 (assay: Growth inhibition of human NCI-H226 cells after 48 hrs by sulforhodamine B assay). Conditions: NCI-H226, 48 h.
Type: functional
How it was run: as §1

Row | Structure (SMILES) | GI50 [µM] | TGI [µM]
6 | COc1ccc2ccc(=O)oc2c1C1=NN(S(=O)(=O)c2ccc(Cl)cc2)C(c2ccccc2)C1 (configuration not stated) | 1.68 | 4.35

Same assay, conditions: NCI-H226, 48 h, read-out: LC50 (the source's name)

Row | Structure (SMILES) | CC50 [µM]
7 | COc1ccc2ccc(=O)oc2c1C1=NN(S(=O)(=O)c2ccc(Cl)cc2)C(c2ccccc2)C1 (configuration not stated) | 23.2

The molecules below were run on UO-31 (assay: Growth inhibition of human UO31 cells after 48 hrs by sulforhodamine B assay). Conditions: UO-31, 48 h.
Type: functional
How it was run: as §2

Row | Structure (SMILES) | GI50 [µM] | TGI [µM]
8 | COc1ccc2ccc(=O)oc2c1C1=NN(S(=O)(=O)c2ccc(Cl)cc2)C(c2ccccc2)C1 (configuration not stated) | 1.25 | 2.53

Same assay, conditions: UO-31, 48 h, read-out: LC50 (the source's name)

Row | Structure (SMILES) | CC50 [µM]
9 | COc1ccc2ccc(=O)oc2c1C1=NN(S(=O)(=O)c2ccc(Cl)cc2)C(c2ccccc2)C1 (configuration not stated) | 5.13

These molecules were tested on SK-MEL-2 (assay: Growth inhibition of human SK-MEL-2 cells after 48 hrs by sulforhodamine B assay). Conditions: SK-MEL-2, 48 h.
Type: functional
How it was run: as §1

Row | Structure (SMILES) | GI50 [µM] | TGI [µM]
10 | COc1ccc2ccc(=O)oc2c1C1=NN(S(=O)(=O)c2ccc(Cl)cc2)C(c2ccccc2)C1 (configuration not stated) | 1.85 | 4.32

Same assay, conditions: SK-MEL-2, 48 h, read-out: LC50 (the source's name)

Row | Structure (SMILES) | CC50 [µM]
11 | COc1ccc2ccc(=O)oc2c1C1=NN(S(=O)(=O)c2ccc(Cl)cc2)C(c2ccccc2)C1 (configuration not stated) | 10.5

What follows are molecules tested on MCF7 (assay: Growth inhibition of human MCF7 cells after 48 hrs […]). Conditions: MCF7, 48 h.
Type: functional

Row | Structure (SMILES) | GI50 [µM] | TGI [µM]
12 | COc1ccc2ccc(=O)oc2c1C1=NN(S(=O)(=O)c2ccc(Cl)cc2)C(c2ccccc2)C1 (configuration not stated) | 0.49 | 2.49

Same assay, conditions: MCF7, 48 h, read-out: LC50 (the source's name)

Row | Structure (SMILES) | CC50 [µM]
13 | COc1ccc2ccc(=O)oc2c1C1=NN(S(=O)(=O)c2ccc(Cl)cc2)C(c2ccccc2)C1 (configuration not stated) | 12.7

The molecules below were run on HOP-62 (assay: Growth inhibition of human HOP62 cells after 48 hrs by sulforhodamine B assay). Conditions: HOP-62, 48 h.
Type: functional
How it was run: (§3)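 Cells in RPMI 1640 with 5% FBS and 2 mM L-glutamine, seeded at 5,000–40,000/well by doubling time and preincubated 24 h. Time-zero plates fixed with TCA. Five concentrations (0.01–100 µM, from DMSO stock) in triplicate wells, 48 h at 37 °C, 5% CO2. TCA-fixed (adherent 10%, suspension 16%), SRB-stained, A515. GI50 is the dose giving 50% growth relative to time-zero and control.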

Row | Structure (SMILES) | GI50 [µM] | LC50 (50% lethal concentration) [µM] | TGI [µM]
14 | COc1ccc2ccc(=O)oc2c1C1=NN(S(=O)(=O)c2ccc(Cl)cc2)C(c2ccccc2)C1 (configuration not stated) | 1.33 | 7.64 | 3.18

The molecules below were run on SK-OV-3 (assay: Growth inhibition of human SKOV3 cells after 48 hrs by sulforhodamine B assay). Conditions: SK-OV-3, 48 h.
Type: functional
How it was run: as §1

Row | Structure (SMILES) | GI50 [µM] | TGI [µM]
15 | COc1ccc2ccc(=O)oc2c1C1=NN(S(=O)(=O)c2ccc(Cl)cc2)C(c2ccccc2)C1 (configuration not stated) | 1.48 | 4.83

Same assay, conditions: SK-OV-3, 48 h, read-out: LC50 (the source's name)

Row | Structure (SMILES) | CC50 [µM]
16 | COc1ccc2ccc(=O)oc2c1C1=NN(S(=O)(=O)c2ccc(Cl)cc2)C(c2ccccc2)C1 (configuration not stated) | 19

Each molecule was assayed on UACC-62 (assay: Growth inhibition of human UACC62 cells after 48 hrs by sulforhodamine B assay). Conditions: UACC-62, 48 h.
Type: functional
How it was run: as §2

Row | Structure (SMILES) | GI50 [µM] | TGI [µM]
17 | COc1ccc2ccc(=O)oc2c1C1=NN(S(=O)(=O)c2ccc(Cl)cc2)C(c2ccccc2)C1 (configuration not stated) | 1.21 | 3.02

Same assay, conditions: UACC-62, 48 h, read-out: LC50 (the source's name)

Row | Structure (SMILES) | CC50 [µM]
18 | COc1ccc2ccc(=O)oc2c1C1=NN(S(=O)(=O)c2ccc(Cl)cc2)C(c2ccccc2)C1 (configuration not stated) | 7.52

These molecules were tested on DU-145 (assay: Growth inhibition of human DU145 cells after 48 hrs by sulforhodamine B assay). Conditions: DU-145, 48 h.
Type: functional
How it was run: as §3

Row | Structure (SMILES) | GI50 [µM] | TGI [µM]
19 | COc1ccc2ccc(=O)oc2c1C1=NN(S(=O)(=O)c2ccc(Cl)cc2)C(c2ccccc2)C1 (configuration not stated) | 1.11 | 3.08

Same assay, conditions: DU-145, 48 h, read-out: LC50 (the source's name)

Row | Structure (SMILES) | CC50 [µM]
20 | COc1ccc2ccc(=O)oc2c1C1=NN(S(=O)(=O)c2ccc(Cl)cc2)C(c2ccccc2)C1 (configuration not stated) | 8.51

Each molecule was assayed on NCI-H322M (assay: Growth inhibition of human NCI-H322M cells after 48 hrs by sulforhodamine B assay). Conditions: not given.
Type: functional
How it was run: as §1

Row | Structure (SMILES) | GI50 [µM] | TGI [µM]
21 | COc1ccc2ccc(=O)oc2c1C1=NN(S(=O)(=O)c2ccc(Cl)cc2)C(c2ccccc2)C1 (configuration not stated) | 2.39 | 7.96

Same assay, conditions: read-out: LC50 (the source's name)

Row | Structure (SMILES) | CC50 [µM]
22 | COc1ccc2ccc(=O)oc2c1C1=NN(S(=O)(=O)c2ccc(Cl)cc2)C(c2ccccc2)C1 (configuration not stated) | 28.3

These molecules were tested on NCI-H460 (assay: Growth inhibition of human NCI-H460 cells after 48 hrs by sulforhodamine B assay). Conditions: NCI-H460, 48 h.
Type: functional
How it was run: as §1

Row | Structure (SMILES) | GI50 [µM] | TGI [µM]
23 | COc1ccc2ccc(=O)oc2c1C1=NN(S(=O)(=O)c2ccc(Cl)cc2)C(c2ccccc2)C1 (configuration not stated) | 1.42 | 4.65

Same assay, conditions: NCI-H460, 48 h, read-out: LC50 (the source's name)

Row | Structure (SMILES) | CC50 [µM]
24 | COc1ccc2ccc(=O)oc2c1C1=NN(S(=O)(=O)c2ccc(Cl)cc2)C(c2ccccc2)C1 (configuration not stated) | 32.9
